Laboratory results reported in ChEMBL document CHEMBL3244125, “In vivo inhibitors of Escherichia coli phenylalanyl-tRNA synthetase” (J Med Chem, 1979).
Calls of active or inactive are those of the source. The rule behind the calls is not given here.

How the values were obtained:
Escherichia coli B [1] = assay: Inhibition of Phe-tRNA synthetase in rel+ Escherichia coli B assessed as growth inhibition at IC50 in presence of 2.5 mM L-Phe
Outline: (§1)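 Reversal assay in E. coli B/r. Exponential culture (A600 ≈ 0.3) in basal salts glucose minimal medium was diluted into medium holding the specified amino acid plus inhibitor, at 37 °C. Controls had no inhibitor. Growth was read turbidimetrically at 600 nm after about three generations, as % inhibition relative to control.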

Escherichia coli B [2] = assay: Ratio of IC50 for inhibition of Phe-tRNA synthetase in rel+ Escherichia coli B assessed as growth inhibition to Ki for inhibition of rel+ Escherichia coli B Phe-tRNA synthetase using L-[3H]-phenylalanine as substrate
[3] = Inhibition of Phe-tRNA synthetase in rel+ Escherichia coli B assessed as growth inhibition
Outline: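 E. coli B/r in exponential growth (A600 ≈ 0.3) in basal salts medium (0.2% glucose, phosphate, MgSO4, (NH4)2SO4) was diluted into medium with a range of inhibitor levels. It was incubated at 37 °C for about three generations, until controls reached A600 0.4–0.45. Growth was read at 600 nm as % of control turbidity, and IC50 was taken from % inhibition versus concentration plots.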

[4] = Inhibition of rel+ Escherichia coli B Phe-tRNA synthetase using L-[3H]-phenylalanine as substrate by scintillation counting analysis
[5] = Inhibition of Phe-tRNA synthetase in rel+ Escherichia coli B assessed as reduction of tRNA-Phe level after 30 mins
[6] = target: Isoleucine--tRNA ligase (Escherichia coli K-12) (UniProt P00956); assay: Inhibition of Ile-tRNA synthetase in rel+ Escherichia coli B assessed as tRNA-Ile level at 4.6 uM at 37 degC after 30 mins in absence of casamino acid supplement in tris-glucose minimal media (reference value: 40%)
Isoleucine--tRNA ligase (Escherichia coli K-12), sequence (P00956 whole entry): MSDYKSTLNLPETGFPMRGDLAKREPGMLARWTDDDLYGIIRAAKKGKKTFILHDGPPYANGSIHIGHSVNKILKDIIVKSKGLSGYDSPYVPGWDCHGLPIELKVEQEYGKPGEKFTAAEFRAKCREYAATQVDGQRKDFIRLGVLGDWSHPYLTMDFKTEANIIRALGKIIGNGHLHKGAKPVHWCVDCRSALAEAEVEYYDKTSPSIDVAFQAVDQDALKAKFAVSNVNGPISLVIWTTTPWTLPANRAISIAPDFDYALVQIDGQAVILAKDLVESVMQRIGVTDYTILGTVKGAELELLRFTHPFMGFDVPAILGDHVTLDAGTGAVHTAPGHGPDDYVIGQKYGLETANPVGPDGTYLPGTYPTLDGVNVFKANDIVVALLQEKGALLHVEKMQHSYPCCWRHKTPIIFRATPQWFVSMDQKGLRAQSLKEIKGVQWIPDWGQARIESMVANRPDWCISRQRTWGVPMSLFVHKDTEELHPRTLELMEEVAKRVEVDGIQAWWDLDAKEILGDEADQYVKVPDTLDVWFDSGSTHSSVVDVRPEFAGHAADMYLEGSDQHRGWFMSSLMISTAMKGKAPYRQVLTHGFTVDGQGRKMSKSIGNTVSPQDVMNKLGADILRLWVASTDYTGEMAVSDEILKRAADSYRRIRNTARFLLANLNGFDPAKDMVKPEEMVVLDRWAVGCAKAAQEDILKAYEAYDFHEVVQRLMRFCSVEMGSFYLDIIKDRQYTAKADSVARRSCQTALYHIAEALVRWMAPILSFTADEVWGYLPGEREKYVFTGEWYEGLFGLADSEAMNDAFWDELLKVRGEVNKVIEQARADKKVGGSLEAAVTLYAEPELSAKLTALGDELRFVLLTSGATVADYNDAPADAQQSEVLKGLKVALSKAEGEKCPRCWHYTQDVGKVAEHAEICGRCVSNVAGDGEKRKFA

Escherichia coli B [7] = assay: Inhibition of Val-tRNA synthetase in rel+ Escherichia coli B assessed as tRNA-val level at 230 uM at 37 degC after 30 mins in absence of casamino acid supplement in tris-glucose minimal media
Escherichia coli B [8] = assay: Inhibition of Phe-tRNA synthetase in rel+ Escherichia coli B assessed as growth inhibition at IC50 in presence of Pro; outline: as §1
Escherichia coli [9] = assay: Inhibition of Phe-tRNA synthetase in Escherichia coli NP29 assessed as tRNA-Phe level at 230 uM at 30 degC after 30 mins (reference value: 70%)
Outline: (§2)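 Temperature-sensitive Val-tRNA synthetase strain NP29, grown at 30 °C in Tris-glucose minimal medium with 0.2% casamino acids. Inhibitor was added during log growth and the control was kept at 30 °C. After 30 min, cells were quenched with ice and NaN3 and disrupted. Aminoacyl-tRNA was measured by periodate oxidation (1 mM) or Tris-HCl pH 8.0 stripping, with purified synthetases.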

Escherichia coli B [10] = assay: Inhibition of Phe-tRNA synthetase in rel+ Escherichia coli B assessed as formation of [32P]ppGpp at 230 uM at 37 degC measured every 1 min by scintillation counting analysis in presence of casamino acid supplement in tris-glucose minimal media
Outline: (§3)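 Exponential cultures in Tris-glucose minimal medium were labeled with carrier-free [32P]phosphate at least 30 min before inhibitor. Four to five 25 µL aliquots were taken at about 1-min intervals into ice-cold 2 M formic acid and held 30 min at 0 °C. Extracts were run on PEI-cellulose TLC in 1.5 M KH2PO4 pH 3.4. ppGpp spots were located by autoradiography and counted. Initial rate was taken as the linear increase over time.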

Escherichia coli B [11] = assay: Inhibition of Val-tRNA synthetase in rel+ Escherichia coli B assessed as tRNA-val level at 230 uM at 37 degC after 30 mins in presence of casamino acid supplement in tris-glucose minimal media (reference value: 100%)
Escherichia coli B [12] = assay: Inhibition of Phe-tRNA synthetase in rel+ Escherichia coli B assessed as [3H]-RNA synthesis at 92 uM after 5 mins by scintillation counting analysis in presence of [5-3H]-Uracil
Outline: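 E. coli B/r in exponential growth was labeled with [5-3H]uracil (75 Ci/mol). At intervals, 25 µL culture was put into 1 mL ice-cold trichloroacetic acid for 5 min at 0 °C. Samples were filtered on glass-fibre filters, washed with cold TCA then 95% ethanol, and counted by scintillation.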

Escherichia coli B [13] = assay: Inhibition of Phe-tRNA synthetase in rel+ Escherichia coli B assessed as formation of [32P]ppGpp at 23 uM at 37 degC measured every 1 min by scintillation counting analysis in absence of casamino acid supplement in tris-glucose minimal media; outline: as §3
[14] = target: Isoleucine--tRNA ligase (Escherichia coli K-12) (UniProt P00956); assay: Inhibition of Ile-tRNA synthetase in Escherichia coli NP29 assessed as tRNA-Ile level at 230 uM at 30 degC after 30 mins (reference value: 40%); outline: as §2
Escherichia coli [15] = assay: Inhibition of Val-tRNA synthetase in Escherichia coli NP29 assessed as tRNA-val level at 230 uM at 30 degC after 30 mins (reference value: 30%); outline: as §2
Escherichia coli B [16] = assay: Inhibition of Phe-tRNA synthetase in rel+ Escherichia coli B assessed as half maximal rate of [32P]ppGpp formation at 70 uM measured every 1 min by scintillation counting analysis; outline: as §3
Escherichia coli B [17] = assay: Inhibition of Phe-tRNA synthetase in rel+ Escherichia coli B assessed as formation of [32P]ppGpp at 9.2 uM at 37 degC measured every 1 min by scintillation counting analysis in absence of casamino acid supplement in tris-glucose minimal media; outline: as §3
[18] = target: Isoleucine--tRNA ligase (Escherichia coli K-12) (UniProt P00956); assay: Inhibition of Ile-tRNA synthetase in rel+ Escherichia coli B assessed as tRNA-Ile level at 23 uM at 37 degC after 30 mins in absence of casamino acid supplement in tris-glucose minimal media (reference value: 40%)
Escherichia coli B [19] = assay: Inhibition of Phe-tRNA synthetase in rel+ Escherichia coli B assessed as growth inhibition at 92 uM
Outline: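 E. coli B/r in log phase at 37 °C, with inhibitor added at a set time. Cell density was followed turbidimetrically at 600 nm alongside ppGpp and RNA synthesis measurements.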

Escherichia coli B [20] = assay: Inhibition of Phe-tRNA synthetase in rel+ Escherichia coli B assessed as tRNA-Phe level at 23 uM at 37 degC after 30 mins in absence of casamino acid supplement in tris-glucose minimal media (reference value: 60%)
Escherichia coli B [21] = assay: Inhibition of Phe-tRNA synthetase in rel+ Escherichia coli B assessed as formation of [32P]ppGpp at 92 uM measured every 1 min by scintillation counting analysis; outline: as §3
[22] = target: Isoleucine--tRNA ligase (Escherichia coli K-12) (UniProt P00956); assay: Inhibition of Ile-tRNA synthetase in rel+ Escherichia coli B assessed as tRNA-Ile level at 230 uM at 37 degC after 30 mins in absence of casamino acid supplement in tris-glucose minimal media (reference value: 40%)
Escherichia coli B [23] = assay: Inhibition of rel+ Phe-tRNA synthetase in Escherichia coli B assessed as tRNA-Phe level at 4.6 uM at 37 degC after 30 mins in absence of casamino acid supplement in tris-glucose minimal media (reference value: 60%)
Escherichia coli B [24] = assay: Inhibition of Phe-tRNA synthetase in rel+ Escherichia coli B assessed as growth inhibition at IC50 in presence of Ile; outline: as §1
Escherichia coli B [25] = assay: Inhibition of Phe-tRNA synthetase in rel+ Escherichia coli B assessed as formation of [32P]ppGpp at 230 uM at 37 degC measured every 1 min by scintillation counting analysis in absence of casamino acid supplement in tris-glucose minimal media; outline: as §3
Escherichia coli [26] = assay: Inhibition of Phe-tRNA synthetase in Escherichia coli NP29 assessed as formation of [32P]ppGpp at 230 uM at 30 degC measured every 1 min by scintillation counting analysis; outline: as §3
Escherichia coli B [27] = assay: Inhibition of Phe-tRNA synthetase in rel+ Escherichia coli B assessed as formation of [32P]ppGpp at 4.6 uM at 37 degC measured every 1 min by scintillation counting analysis in absence of casamino acid supplement in tris-glucose minimal media; outline: as §3
Escherichia coli B [28] = assay: Inhibition of Phe-tRNA synthetase in rel+ Escherichia coli B assessed as growth inhibition at IC50 in presence of Tyr; outline: as §1
Escherichia coli B [29] = assay: Inhibition of Phe-tRNA synthetase in rel+ Escherichia coli B assessed as tRNA-Phe level at 230 uM at 37 degC after 30 mins in absence of casamino acid supplement in tris-glucose minimal media (reference value: 60%)
Escherichia coli B [30] = assay: Inhibition of Phe-tRNA synthetase in rel+ Escherichia coli B assessed as growth inhibition at IC50 in presence of Val; outline: as §1
Escherichia coli B [31] = assay: Inhibition of Phe-tRNA synthetase in rel+ Escherichia coli B assessed as growth inhibition at IC50 in presence of Ser; outline: as §1
Escherichia coli B [32] = assay: Inhibition of Phe-tRNA synthetase in rel+ Escherichia coli B assessed as tRNA-Phe level at 9.2 uM at 37 degC after 30 mins in absence of casamino acid supplement in tris-glucose minimal media (reference value: 60%)
[33] = target: Isoleucine--tRNA ligase (Escherichia coli K-12) (UniProt P00956); assay: Inhibition of Ile-tRNA synthetase in rel+ Escherichia coli B assessed as tRNA-Ile level at 230 uM at 37 degC after 30 mins in presence of casamino acid supplement in tris-glucose minimal media (reference value: 50%)
[34] = target: Isoleucine--tRNA ligase (Escherichia coli K-12) (UniProt P00956); assay: Inhibition of Ile-tRNA synthetase in rel+ Escherichia coli B assessed as tRNA-Ile level at 9.2 uM at 37 degC after 30 mins in absence of casamino acid supplement in tris-glucose minimal media (reference value: 40%)
Escherichia coli B [35] = assay: Inhibition of Phe-tRNA synthetase in rel+ Escherichia coli B assessed as tRNA-Phe level at 230 uM at 37 degC after 30 mins in presence of casamino acid supplement in tris-glucose minimal media (reference value: 90%)

## c1ccc(CCNCc2ccccc2)cc1
Escherichia coli B [1]
  inhibition: inactive
Escherichia coli B [2]
  Ratio: 115
[3]
  IC50: 77 µM
[4]
  Ki: 0.67 µM

## OC[C@@H](Cc1ccccc1)NCc1ccccc1
Escherichia coli B [1]
  inhibition: inactive
Escherichia coli B [2]
  Ratio: 106
[3]
  IC50: 82 µM
[4]
  Ki: 0.77 µM

## C[C@@H](Cc1ccccc1)NCc1ccccc1
Escherichia coli B [1]
  inhibition: inactive
Escherichia coli B [2]
  Ratio: 105
[3]
  IC50: 590 µM
[4]
  Ki: 5.6 µM

## C[C@H](Cc1ccccc1)NCc1ccccc1 [N-BENZYLAMPHETAMINE]
[5]
  IC50: 13 µM
[6]
  inhibition: 40%
Escherichia coli B [7]
  inhibition: 100%
Escherichia coli B [8]
  inhibition: Active
Escherichia coli [9]
  inhibition: 5%
Escherichia coli B [10]
  inhibition: Active
Escherichia coli B [11]
  inhibition: 100%
Escherichia coli B [12]
  inhibition: Active
Escherichia coli B [13]
  inhibition: Active
[14]
  inhibition: 45%
Escherichia coli [15]
  inhibition: 95%
Escherichia coli B [16]
  inhibition: Active
Escherichia coli B [17]
  inhibition: Active
[18]
  inhibition: 45%
Escherichia coli B [1]
  inhibition: inactive
Escherichia coli B [19]
  inhibition: Active
Escherichia coli B [20]
  inhibition: 20%
Escherichia coli B [21]
  inhibition: Active
[22]
  inhibition: 45%
Escherichia coli B [2]
  Ratio: 107
Escherichia coli B [23]
  inhibition: 45%
Escherichia coli B [24]
  inhibition: Active
Escherichia coli B [25]
  inhibition: Active
[3]
  IC50: 15 µM
Escherichia coli [26]
  inhibition: Active
Escherichia coli B [27]
  inhibition: Active
Escherichia coli B [28]
  inhibition: Active
Escherichia coli B [29]
  inhibition: 10%
Escherichia coli B [30]
  inhibition: Active
Escherichia coli B [31]
  inhibition: Active
Escherichia coli B [32]
  inhibition: 35%
[33]
  inhibition: 55%
[34]
  inhibition: 40%
[4]
  Ki: 0.14 µM
Escherichia coli B [35]
  inhibition: 15%

## NCCc1ccccc1 [PHENETHYLAMINE]
Escherichia coli B [2]
  Ratio: 117
[3]
  IC50: 10900 µM
[4]
  Ki: 93 µM
